Source: ChEMBL document CHEMBL1821554, “Synthesis and anticancer activity of chalcone-pyrrolobenzodiazepine conjugates linked via 1,2,3-triazole ring side-armed with alkane spacers” (2011)
The source made the active and inactive calls. The rule behind the calls is not given here.

Key:
MCF7 [1] = test: Cytotoxicity against human MCF7 cells assessed as reduction in cell viability at 2 uM after 24 hrs by MTT assay; format: functional, cell-based
MCF7 [2] = test: Cell cycle arrest in human MCF7 cells assessed as accumulation at G0 phase at 10 uM after 24 hrs using propidium iodide staining based flow cytometric analysis (reference value: 1.27 +/- 0.08 %); format: functional
MCF7 [3] = test: Cell cycle arrest in human MCF7 cells assessed as accumulation at G2/M phase at 10 uM after 24 hrs using propidium iodide staining based flow cytometric analysis (reference value: 38.15 +/- 1.068 %); format: functional
[4] = Anticancer activity against human DWD cells by SRB method; format: functional
Summary of the method: (§1)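 Growth inhibition over a panel of human cancer lines (lung, ovarian, oral, colon, prostate, cervix, breast). Value is the 50% growth-inhibition concentration, reported as the mean ± standard error of the mean of three determinations.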

MCF7 [5] = test: Cell cycle arrest in human MCF7 cells assessed as accumulation at G1 phase at 10 uM after 24 hrs using propidium iodide staining based flow cytometric analysis (reference value: 47.64 +/- 1.49 %); format: functional
[6] = Anticancer activity against human Gurav cells by SRB method; format: functional; summary of the method: as §1
COLO 205 = test: Anticancer activity against human COLO205 cells by SRB method; format: functional; summary of the method: as §1
MCF7 [7] = test: Anticancer activity against human MCF7 cells by SRB method; format: functional; summary of the method: as §1
MCF7 [8] = test: Cell cycle arrest in human MCF7 cells assessed as accumulation at G0/G1 phase at 4 uM after 24 hrs using propidium iodide staining based flow cytometric analysis; format: functional
Summary of the method: (§2)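 MCF-7 cells were seeded at 5 × 10^5 per 60 mm dish and grown for 24 h, then exposed to 4 µM compound for 24 h. Cells were trypsinized, fixed in ice-cold 70% ethanol at 4 °C for 30 min and treated with 1 mg/ml RNase at 37 °C for 30 min. They were stained with propidium iodide/citrate/Triton X-100, and DNA content was read on 20,000 events by flow cytometry. Three independent repeats.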

MCF7 [9] = test: Cell cycle arrest in human MCF7 cells assessed as accumulation at S phase at 10 uM after 24 hrs using propidium iodide staining based flow cytometric analysis (reference value: 12.92 +/- 1 %); format: functional
MCF7 [10] = test: Induction of cell cycle arrest at G1 phase in human MCF7 cells at 4 uM after 24 hrs using propidium iodide staining based flow cytometric analysis; format: functional; summary of the method: as §2
PC-3 = test: Anticancer activity against human PC3 cells by SRB method; format: functional; summary of the method: as §1
A549 = test: Anticancer activity against human A549 cells by SRB method; format: functional; summary of the method: as §1
A2780 = test: Anticancer activity against human A2780 cells by SRB method; format: functional; summary of the method: as §1
KB = test: Anticancer activity against human KB cells by SRB method; format: functional; summary of the method: as §1
SiHa = test: Anticancer activity against human SiHa cells by SRB method; format: functional; summary of the method: as §1
[11] = Down regulation of NF-kappaB activity expressed in human MCF7 cells transfected with NF-kB SEAP plasmid at 4 uM after 24 hrs by chemiluminescence-based luminometric analysis; format: cell-based
Summary of the method: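 MCF-7 cells were transiently transfected with the NF-kB SEAP plasmid using lipofectamine 2000. After 24 h, cells were treated with 4 µM compound for 24 h. Lysates were assayed with a chemiluminescent reagent and read by luminometry and by 30 min X-ray film exposure. Transfected untreated cells served as control.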

MCF7 [12] = test: Cytotoxicity against human MCF7 cells assessed as reduction in cell viability at 4 uM after 24 hrs by MTT assay; format: functional, cell-based
Summary of the method: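 MCF-7 cells were seeded at 10,000 per well and left overnight, then treated with 4 µM compound for 24 h. MTT was added for 2 h at 37 °C, formazan was solubilized in extraction buffer, and OD was read at 570 nm. Untreated cells served as control. Three independent experiments, SD.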

MCF7 [13] = test: Induction of apoptosis in human MCF7 cells assessed as down regulation of Bcl2 expression at 4 uM after 24 hrs by ELISA; format: functional, cell-based
Summary of the method: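 MCF-7 cells were treated with 4 µM compound for 24 h. Lysates were added to Bcl2 antibody-coated wells, followed by biotinylated anti-human Bcl2 monoclonal antibody, and bound Bcl2 was detected with streptavidin-HRP (sandwich ELISA).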

[14] = biological target: G1/S-specific cyclin-D1 (Homo sapiens) (UniProt P24385); test: Down regulation of Cyclin D1 promoter activity expressed in human MCF7 cells co-transfected with luciferase gene at 4 uM after 24 hrs by luciferase reporter gene assay; format: cell-based
Chain of G1/S-specific cyclin-D1 (Homo sapiens) (P24385 whole entry): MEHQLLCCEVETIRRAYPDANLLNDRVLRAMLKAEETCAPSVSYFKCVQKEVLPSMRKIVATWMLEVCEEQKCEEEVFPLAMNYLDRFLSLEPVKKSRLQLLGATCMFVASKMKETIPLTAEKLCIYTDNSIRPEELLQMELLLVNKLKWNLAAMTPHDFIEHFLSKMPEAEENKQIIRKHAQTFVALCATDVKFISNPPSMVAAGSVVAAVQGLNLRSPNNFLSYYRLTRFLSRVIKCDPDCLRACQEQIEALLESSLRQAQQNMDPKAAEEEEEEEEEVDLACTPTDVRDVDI
Summary of the method: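 MCF-7 cells were transfected for 24 h with the cyclin D1 promoter (−1745) luciferase construct, which contains an NF-kB site. Cells were then treated with 4 µM compound (final) for a further 24 h, and lysate luciferase was measured by luminometer. Untransfected cells served as negative control and transfected untreated cells as control.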

HOP-62 = test: Anticancer activity against human HOP62 cells by SRB method; format: functional; summary of the method: as §1
MCF7 [15] = test: Induction of apoptosis in human MCF7 cells assessed as down regulation of Bcl-xL expression at 4 uM after 24 hrs by Western blot
MCF7 [16] = test: Downregulation of cyclin D1 protein expression in human MCF7 cells at 4 uM after 24 hrs by Western blot analysis; format: functional, cell-based
Summary of the method: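 MCF-7 cells at 80% confluency were treated with 4 µM compound for 24 h. Cells were lysed in RIPA buffer with protease inhibitors and protein was quantified by Bradford. 50 µg per lane was run on 12% SDS-PAGE and transferred to PVDF. Blots were probed overnight at 4 °C with rabbit polyclonal anti-cyclin D1, with β-actin as loading control, and detected by chemiluminescence.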

ZR-75-1 = test: Anticancer activity against human ZR-75-1 cells by SRB method; format: functional; summary of the method: as §1

Compound	Activity (MCF7 [1])	Activity (MCF7 [2]) [%]	Activity (MCF7 [3]) [%]	GI50 [4] [nM]	Activity (MCF7 [5]) [%]	GI50 [6] [nM]	GI50 (COLO 205) [nM]	GI50 (MCF7 [7]) [nM]	Activity (MCF7 [8]) [%]	Activity (MCF7 [9]) [%]	Activity (MCF7 [10])	GI50 (PC-3) [nM]	GI50 (A549) [nM]	GI50 (A2780) [nM]	GI50 (KB) [nM]	GI50 (SiHa) [nM]	Activity [11]	Activity (MCF7 [12])	Activity (MCF7 [13])	GI50 (HOP-62) [nM]	further results
COc1cc2c(cc1OC)C(=O)N1C[C@@H](n3cc(COc4ccc(/C=C/C(=O)c5ccccc5O)cc4OC)nn3)C[C@H]1C=N2	inactive	5.19	35.19	2700	50.9	2510	110	2350	55.24	8.71	Active	2230	2780	150							
COc1cc2c(cc1O)N=C[C@@H]1CCCN1C2=O		7.62	20.89		61.81	160	110	170	71.1	9.67		200	160	140	170	170	Active	Active	Active	150	Activity [14]: Active; Activity (MCF7 [15]): Active; Activity (MCF7 [16]): Active
COc1cccc2c1C(=O)c1c(O)c3c(c(O)c1C2=O)C[C@@](O)(C(=O)CO)C[C@@H]3O[C@H]1C[C@H](N)[C@H](O)[C@H](C)O1 [DOXORUBICIN]				100		170	140	170						160	170	170				140	
COc1cc(/C=C/C(=O)c2ccc(O)cc2)ccc1OCCCCn1cc(COc2cc3c(cc2OC)C(=O)N2CCC[C@H]2C=N3)nn1				< 160		130	110	160				150	< 150	110	160	2520				190	GI50 (ZR-75-1): 160 nM
COc1ccc(/C=C/C(=O)c2ccc(O)cc2)cc1O		10.15	31.5		51.61				64.11	6.55								Active			
COc1cc(/C=C/C(=O)c2ccccc2O)ccc1OCCCCn1cc(COc2cc3c(cc2OC)C(=O)N2CCC[C@H]2C=N3)nn1	inactive	10.79	7.07	< 130	77.47	120		140	89.1	4.99	Active	130	< 160	100	170	140	Active	Active	Active	160	GI50 (ZR-75-1): 150 nM; Activity [14]: Active; Activity (MCF7 [15]): Active; Activity (MCF7 [16]): Active
